Results taken from ChEMBL document CHEMBL4513216, “Probing the Open Global Health Chemical Diversity Library for Multistage-Active Starting Points for Next-Generation Antimalarials” (ACS Infect Dis, 2020).

Experiment: Toxicity liver stage against HepG2, at 10uM
Assay type: cell-based
Parameters: test concentration 10 uM, cell line HepG2-A16-CD81EGFP
Settings: human, HepG2-A16-CD81EGFP cells; read-out: INHIBITION
How it was run: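 Uninfected HepG2-A16-CD81EGFP cells, 3 × 10^3 per well, 1536-well, plated on prespotted compound at 10 μM final, parasite-free screening media added to match infected plates; puromycin 10 μM positive, DMSO 0.5% negative; run in parallel with 48 h PbLuc assay at 37 °C, 5% CO2; viability by CellTiter-Glo luminescence, normalized to controls.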

Row | Structure (SMILES) | cytotoxicity at 10 µM
1 | CC(C)c1noc([C@@H]2Cc3[nH]cnc3CN2C(=O)Nc2ccccc2)n1 | 0.0515%
2 | O=C1N[C@@H]2CCN(C(=O)N3CCOCC3)[C@@H]2C(=O)N1Cc1ccccc1 | -3.36%
3 | O=C1CC2(CCN(C(=O)c3ccncc3)CC2)Oc2c(Cl)cc(Cl)cc21 | 5.17%
4 | CC(C)(C)n1ncc2c1NC(=O)CSC2c1ccc2c(c1)OCCO2 (stereo not given) | -1.74%
5 | CCc1cnc2c(c1Nc1cccc(OC)c1)c(=O)n(C)c(=O)n2C | 12.6%
6 | O=C(C1CC1)N1CCN(c2ccc(-n3cncn3)nn2)CC1 | -4.83%
7 | O=C(CC1CC1)N1CCC2(CC1)C(=O)NCCN2Cc1ccccc1 | -3.33%
8 | O=C(NCc1ccccc1)N1C[C@H]2CCN[C@H]2C1 | -5.54%
9 | O=C1COC2(CCN(C(=O)c3cnccn3)CC2)CN1CC1CC1 | -16%
10 | O=C([C@H]1CCCO1)N1Cc2nccn2CC(COc2cccnc2)C1 (stereo not given in full) | 7.45%
11 | O=C(C1CCOCC1)N1CCc2ncnc(-c3ccccc3)c2CC1 | -6.09%
12 | Cc1nc([C@H]2C[C@H]3CN(C(=O)c4cc(C)c(C)s4)CC[C@@H]3O2)no1 | 0.732%
13 | O=C1COC2(CCN(Cc3ccncc3)CC2)CN1CC1CC1 | -3.84%
14 | O=C(Cc1ccccc1)N1CCn2cc(Cn3cncn3)nc2C1 | -137%
15 | CCOc1ccc(NC(=O)c2cc3c([nH]c2=O)CCC3)cc1 | 6.5%
16 | Cc1cc2nc(SCC(=O)N3CCOCC3)n(CC(C)C)c(=O)c2[nH]1 | 1.36%
17 | Cc1cccc(COC[C@]23COC[C@H]2CN(C(=O)c2ccsc2)C3)n1 | -7.85%
18 | CN1CCN(C(=O)[C@@H]2CCO[C@@H]3CCN(c4ncccn4)C[C@@H]32)CC1 | -4.96%
19 | O=C(N[C@@H]1CN(Cc2cccs2)[C@@H]2CCCO[C@@H]21)C1CC1 | 3.63%
20 | CN(C)c1ncc(-c2ccc(C(N)=O)cc2)c(C2CNCCO2)n1 (stereo not given) | -1.42%
21 | COC1CCCOC12CCN(C(=O)c1ccc3[nH]nnc3c1)CC2 (stereo not given) | -3.97%
22 | CNc1cc(C2CN(C(=O)c3ccn(C)n3)CCO2)nc(C)n1 (stereo not given) | 12.6%

Row | Structure (SMILES) | cytotoxicity at 10 µM
23 | COc1ccc2c(c1)NC(C1CCN(C(=O)C3CC3)CC1)NS2(=O)=O (stereo not given) | 0.0454%
24 | Cc1cc(NC(=O)c2ccc(C)c(F)c2)[nH]n1 | -42.1%
25 | CC1CS(=O)(=O)CCN1Cc1ccccc1N(C)C (stereo not given) | 5.29%
26 | CCc1nsc(N2CCn3c(nnc3-c3ccccc3)C2)n1 | 3.67%
27 | O=C(c1cccnc1N1CCCC1)N1CCOC(c2ccccc2)C1 (stereo not given) | 3.13%
28 | COc1ccccc1CC(NC(=O)N1CCC[C@@H]1CO)C(C)C (stereo not given in full) | 3.34%
29 | Cc1cscc1C(=O)Nc1cncnc1N(C)C | 0.137%
30 | CN(C)C(=O)CN(C)C(=O)c1cccn1CCc1ccccc1 | 1.17%
31 | CN(C)S(=O)(=O)c1ccc(=O)n(CC2CCCO2)c1 (stereo not given) | -3.54%
32 | Cc1ccccc1C(NC(=O)NCC1(CO)CC1)C1CC1 (stereo not given) | -7.16%
33 | Cc1ccc(C(=O)NCCS(=O)(=O)N2CCSCC2)n1C | -0.506%
34 | CCN(CC)c1ccc(CNC(=O)c2ccc(=O)[nH]n2)cn1 | 4.16%
35 | COc1cc(Cl)c(C)cc1NC(=O)CCNc1ccc(C#N)cn1 | 0.423%
36 | CCCNC(=O)CC1OCCc2ccsc21 (stereo not given) | -1.5%
37 | COc1cccc(CCC(=O)N2CCN(Cc3noc(C)n3)CC2)c1 | 3.09%
38 | CCC(C)Sc1nncn1-c1ccc(OC)nc1 (stereo not given) | -1.35%
39 | COCCCNC1CCCN(c2ccc(C)nn2)C1 (stereo not given) | -9.9%
40 | Cc1cc2n(n1)CC(CNC1CCN(C3CC3)CC1)CN2 (stereo not given) | 4.16%
41 | Cc1nc(CN2CCC(CNC(=O)Nc3ccccc3)CC2)oc1C | 3.54%
42 | Cn1cc(-c2csc(N3CCN(c4nccs4)CC3)n2)cn1 | 6.23%
43 | CCc1noc(CN2CCC(NC(=O)c3ccc(C)s3)CC2)n1 | -5.04%
44 | COc1ccsc1C(=O)Nc1cc(CN2CCOCC2)ccc1C | -0.0813%

Row | Structure (SMILES) | cytotoxicity at 10 µM
45 | COc1ccc(F)cc1CSCC(=O)N(CCC#N)CCC#N | 0.0531%
46 | Cc1ccc(O)c(C(=O)N2CCCC2c2nncn2CC(C)C)c1 (stereo not given) | -3.27%
47 | O=C1CCc2cc(OCCN3CCc4cncnc4C3)ccc2N1 | -7.2%
48 | Cc1ccc(-n2ccnc2)c(C(=O)NCCCN(C)C)c1 | -152%
49 | CC(C)Oc1ccc(-c2csc(Cn3ccc(=O)[nH]c3=O)n2)cc1 | 0.137%
50 | NC(=O)NC(=O)CCSCc1cc(F)cc2cccnc12 | 1.88%
51 | Cc1ccc(-c2n[nH]cc2CNCC2CCS(=O)(=O)C2)o1 (stereo not given) | 12.4%
52 | CN(CC(N)=O)C(=O)c1cnc(-c2ccc(Cl)s2)s1 | -5.02%
53 | O=C(CNC(=O)C1CC1)NCC(F)(F)F | -5.82%
54 | c1csc(N2CCN(c3nccn4cnnc34)CC2)n1 | -5.81%
55 | CN(C)C(=O)Cn1ccc2cc(NC(=O)N3CCOCC3)ccc21 | 6.35%
56 | CCc1noc(C(C)N(C)CC(=O)Nc2cccc(C)n2)n1 (stereo not given) | 0.407%
57 | Cc1n[nH]c(C2CN(C(=O)CCc3ccco3)CCO2)n1 (stereo not given) | -1.95%
58 | COc1ccc(-c2nnc(SCC(=O)NCC(C)C)[nH]2)c(OC)c1 | -6.73%
59 | COCCOCC(=O)Nc1ccc(C)cc1F | -3.81%
60 | Cc1nn(CC(=O)N2CCCCC2Cn2cccn2)c(C)c1Cl (stereo not given) | 2.35%
61 | CC(C)Cc1nc(CN(C)c2cc(C(C)C)nc3ccnn23)no1 | 3.61%
62 | Cc1ccc(CN2C[C@@H](C(=O)O)[C@H](c3cccnc3)C2)s1 | 4.17%
63 | O=C(c1cccc(S(=O)(=O)NCCc2nccs2)c1)N1CCOCC1 | -4.19%
64 | O=C1CN(C(=O)CC2C(=O)NCCN2CC2CCCCC2)CCN1 (stereo not given) | -7.41%
65 | Cc1ccccc1CN1C[C@@H](CN(C)CCO)[C@@H](CO)C1 | -1.03%
66 | CN(CCc1ncnn1-c1ccccc1Cl)C1CCS(=O)(=O)C1 (stereo not given) | 9.53%

Row | Structure (SMILES) | cytotoxicity at 10 µM
67 | Cc1cccn2c(CC(=O)N3CCC(Oc4ncccn4)CC3)cnc12 | 6.78%
68 | CCCC(C(=O)NC1CCN(S(C)(=O)=O)CC1)n1cccc1 (stereo not given) | -3.71%
69 | COCCN1CCCC2(CCN(c3nc(C)nc4c3CCC4)C2)C1=O (stereo not given) | -11.4%
70 | Cc1ccc2[nH]c(CN(C)Cc3n[nH]c4c3CCC4)nc2c1 | 4.85%
71 | CC(C)CN1CC(C(=O)NCCc2c[nH]cn2)CC1=O (stereo not given) | -3.62%
72 | Cn1ccnc1SCCNC(=O)c1cc(S(N)(=O)=O)ccc1F | -3.45%
73 | CC(=O)NCC(=O)N1CCCC(C(=O)c2ccc(C(C)(C)C)cc2)C1 (stereo not given) | 5.78%
74 | C[C@@H]1CN(C(=O)CCc2cnn(C)c2)C[C@@]1(O)C1CCC1 | -11.4%
75 | CCC(C(=O)N(C)Cc1cc(COC)[nH]n1)n1cccn1 (stereo not given) | -5.89%
76 | COCCn1ccnc1C1CCN(C(=O)c2cccc(COC)n2)CC1 | 1.62%
77 | Cc1nc(NCC(O)CN2CCCCCC2)c2c(C)nn(C)c2n1 (stereo not given) | -2.86%
78 | CC(=O)N1CCN(c2cc(-n3cnc(C)c3C)nc(C)n2)CC1 | 0.727%
79 | Cc1cccnc1[C@H](C)NC(=O)Cc1cc2c(cc1Cl)OCCO2 | -8.26%
80 | CCCC1(CO)CCCN(c2ncccc2F)C1 (stereo not given) | -6.83%
81 | O=C(Cc1cccc(F)c1)NCCCNC(=O)c1cccc(O)c1 | 1.06%
82 | Cc1ccc(-c2nnc(CN3CCCCC3Cn3cncn3)o2)cc1 (stereo not given) | 3.84%
83 | Cc1ccc(C(C)N(C)Cc2nc3c(cnn3C)c(=O)[nH]2)s1 (stereo not given) | -4.31%
84 | COc1ccc(CNCC2CCN(c3ccccc3OC)C2)cc1O (stereo not given) | -8.54%
85 | Cc1cccc(-c2ccc(C(=O)NCC3CCCO3)c(=O)[nH]2)c1 (stereo not given) | -7.36%
86 | CCN1CCN(C(=O)COCc2cccc(OC)c2)CC1 | -11.5%
87 | CC(C)c1noc(CCCC(=O)NC(C)c2ccccn2)n1 (stereo not given) | -4.36%
88 | Cn1ncc2c(=O)[nH]c(CN3CCCC3c3cccc(F)c3)nc21 (stereo not given) | -9.14%

Row | Structure (SMILES) | cytotoxicity at 10 µM
89 | Cc1cnn(CC2CCCN2C(=O)c2sccc2-n2cnnn2)c1 (stereo not given) | -15%
90 | CCCc1noc2ncc(C(=O)N3CCCC3c3cnn(C)c3)cc12 (stereo not given) | -11.9%
91 | Cc1ccc(NC2CCN(C(=O)COc3ccccc3)CC2)nn1 | -3.25%
92 | CCN(Cc1nc2c(cnn2C)c(=O)[nH]1)Cc1ccccc1Cl | -22.7%
93 | CSC(C)C(=O)NCc1ccc(-n2cncn2)nc1 (stereo not given) | 3.28%
94 | COc1ccc(-c2cc(C3CCNCC3)nc(C)n2)cc1 | 10.2%
95 | COc1ccc(CNCC(C)Oc2ccccn2)cc1 (stereo not given) | -2.7%
96 | Cn1ncc2c1C(COCC1CC1)N(Cc1ccoc1)CC2 (stereo not given) | 1.04%
97 | O=C(CN1CC(c2nc(-c3ccco3)no2)C1)NCc1ccc(F)cc1 | -5.07%
98 | O=S(=O)(C1CC1)N1CCO[C@H]2[C@@H](Oc3ncccc3F)CC[C@@H]21 | 1.67%
99 | c1cncc(N2CCC3(CCCN(c4ccncc4)C3)CC2)c1 | 1.84%
100 | Cc1ccc(O[C@@H]2C[C@H]3CN(C(=O)c4cnccn4)CCN3C2)cc1 | 1.12%
101 | CCn1cc2c(n1)CN(C(=O)c1ccncc1)CC2COCC1CC1 (stereo not given) | -2.37%
102 | NC(=O)c1ccc(CNC2CC2)cc1 | 8.57%
103 | O=C(c1ccnnc1)N1CC[C@]2(C[C@H](Oc3ncccc3F)CO2)C1 | 3.42%
104 | Cc1cccc(CN2CCC3(CCCN(C(=O)N4CCCC4)C3)C2=O)n1 (stereo not given) | 8.76%
105 | Cc1nnc([C@@H]2CC[C@@H]3[C@@H](CCN3Cc3ccccn3)O2)o1 | 11.3%
106 | O=C(C1CCCO1)N1CCc2ncnc(NC3CCC3)c2CC1 (stereo not given) | -5.16%
107 | COCC1CN(C(=O)c2ccco2)Cc2cn(C)nc21 (stereo not given) | 9.08%
108 | Cc1oc(C(C)C)cc1C(=O)N1C[C@@H]2CC[C@H]1CN(c1ncccn1)C2 | -126%
109 | O=C(CCn1cc(Cl)cn1)N1C[C@H]2CC[C@@H](C1)N(Cc1ccccn1)C2 | 7.15%
110 | CCn1ncc(-c2nc3c[nH]n(CC)c-3n2)c1C | 2.13%
